Calb FLC: C. albicans growth modulation with fluconazole; C. albicans CaCi-2 (fluconazole-resistant clinical isolate) + fluconazole, Alamar Blue growth, 48 h; growth inhibition, % (concentration not given with the values); 0.57% of 300,000 active;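 active = growth inhibition above about 58% in most replicates, limit read from the data, passing the limit was not always enough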;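 also: all wells also contain fluconazole at 8 µg/ml as a sub-toxic cotreatment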
Mdm2-MdmX inh: disrupts the human Mdm2-MdmX interaction. O15151+Q00987. SaOS-2 split-luciferase Mdm2/MdmX complementation, luminescence. inhibition, % at 8 µM. AID 485346. 3% of 330,000 active;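 active = inhibition of at least 50% at 8 µM in the primary screen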
Target sequence (O15151 whole entry, looked up): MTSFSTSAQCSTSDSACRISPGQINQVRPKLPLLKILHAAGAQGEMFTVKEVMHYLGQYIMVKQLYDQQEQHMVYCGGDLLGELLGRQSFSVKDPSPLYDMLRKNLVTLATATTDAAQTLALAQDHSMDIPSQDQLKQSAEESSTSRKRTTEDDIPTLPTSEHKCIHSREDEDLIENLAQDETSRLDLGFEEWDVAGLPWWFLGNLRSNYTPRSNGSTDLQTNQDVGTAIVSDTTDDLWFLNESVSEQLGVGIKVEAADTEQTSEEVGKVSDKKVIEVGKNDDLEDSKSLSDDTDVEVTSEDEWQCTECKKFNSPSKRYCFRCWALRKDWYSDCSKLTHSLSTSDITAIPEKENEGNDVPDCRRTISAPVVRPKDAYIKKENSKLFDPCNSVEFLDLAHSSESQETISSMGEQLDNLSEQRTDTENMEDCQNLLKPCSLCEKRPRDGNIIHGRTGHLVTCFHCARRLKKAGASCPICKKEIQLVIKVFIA
Target sequence (Q00987 whole entry, looked up): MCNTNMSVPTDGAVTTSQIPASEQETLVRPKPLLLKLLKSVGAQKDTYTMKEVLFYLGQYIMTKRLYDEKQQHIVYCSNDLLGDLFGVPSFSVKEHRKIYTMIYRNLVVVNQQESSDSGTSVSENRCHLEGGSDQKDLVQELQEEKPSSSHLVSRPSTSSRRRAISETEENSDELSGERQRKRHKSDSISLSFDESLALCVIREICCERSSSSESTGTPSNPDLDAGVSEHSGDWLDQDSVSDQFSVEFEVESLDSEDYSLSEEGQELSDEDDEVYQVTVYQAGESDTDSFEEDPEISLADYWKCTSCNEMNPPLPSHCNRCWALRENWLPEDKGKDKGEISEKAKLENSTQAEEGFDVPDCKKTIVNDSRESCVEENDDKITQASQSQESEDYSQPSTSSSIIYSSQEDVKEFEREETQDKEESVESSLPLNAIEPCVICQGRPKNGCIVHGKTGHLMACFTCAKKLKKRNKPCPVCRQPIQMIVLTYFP
T cruzi repl: blocks replication of Trypanosoma cruzi; inhibition, % (no concentration beside the values); 1.4% of 300,000 active; T. cruzi beta-gal in NIH3T3, luminescence, 90 h; AID 1885;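 active = mean inhibition across valid replicates above about 55%, limit read from the data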;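 also: signal also drops with host cell toxicity which is not excluded here; higher percent means less beta-gal luminescence so fewer parasites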
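System: mouse NIH/3T3 fibroblasts infected with β-gal-expressing T. cruzi Tulahuen C4 / Input: NIH/3T3 cells, 5,000 per well / Buffer or medium: Low-serum DMEM with 2% FBS / Probe or stimulus: 5000 reporter trypomastigotes per well / Schedule: ≥90 h infection period, 3 h prior cell attachment / Measured by: GalScreen luminescence, 60 min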
SKKanGAS inh: inhibitors of SKKanGAS S. pyogenes growth in kanamycin (SK-promoter or general growth effect); BacTiter-Glo, 6 h; inhibition, % at 7.5 µM; 1.3% of 300,000 active;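 active = mean replicate score, as percent of positive control median, at least 50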;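 also: strain carries kanamycin resistance gene driven by streptokinase promoter and grows in 40 µg/ml kanamycin; loss of luminescence reflects streptokinase promoter inhibition or plain growth inhibition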
Beta apoptosis: beta cell apoptosis inhibition; INS-1E cytokine-induced death, ATP luminescence, 48 h; percent of positive-control rescue, neutral wells zero; protection from apoptosis, % (concentration not given with the values); AID 435005; 0.8% of 300,000 active;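 active = Every replicate reaches about 75%, or at least half do and their mean reaches it too, limit read from the data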;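 also: higher means more ATP so stronger rescue from cytokine killing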
CSC inhib: cancer stem cell inhibition. inhibition, % at 7.5 µM. cancer stem cell-like cells viability, luminescence. 1.1% of 300,000 active. AID 2717; in the data active = inhibition above about 75%; tested in HMLE shEcad cells
A number is an active result; – = inactive; ? = inconclusive; · = not tested or not shown. Sampled rows, rich in hits. Any-hit rate of the full collection: about 5.7%.

SMILES	Calb FLC	Mdm2-MdmX inh	T cruzi repl	SKKanGAS inh	Beta apoptosis	CSC inhib
Cc1cccc(CSc2nc3c(cc2C#N)CN(C)CC3)c1	–	–	58.6	–	–	–
Cc1cc(C)c2c(ccc3cccc[n+]32)c1	–	–	–	–	82.1	–
CC1(C)CN=C(Nc2nc3ccccc3s2)S1	–	–	–	61	–	–
COc1cccc(-n2c(/C=C/c3ccc(O)c(O)c3)nc3ccccc3c2=O)c1	–	–	–	–	–	–
c1ccc(-c2ccc(-c3n(-c4ccccn4)c4ccccc4[n+]3-c3ccccn3)cc2)cc1	–	·	59.9	–	·	·
CCSC(=O)N1CCCCCC1	·	–	·	·	–	–
COC(=O)C1=C(c2ccc(F)cc2F)C[C@@H]2CC[C@H]1N2C(=O)N1CCC(O)CC1	·	–	·	·	–	–
CN1C(=O)c2ccccc2Sc2ccc(C(=O)N3CCC4(CC3)OCCO4)cc21	–	–	–	–	–	–
CCOC(C[n+]1c(-c2ccccc2)cc(C)cc1-c1ccccc1)OCC	–	–	–	–	–	–
CN1CCc2nc(SCc3ccccc3Br)c(C#N)cc2C1	–	–	–	–	–	–
COc1ccc(N2C(=O)NC(=O)/C(=C\c3ccc([N+](=O)[O-])s3)C2=O)cc1	–	–	60	–	–	–
C[C@]12CC[C@@H](O)C[C@H]1CC[C@@H]1[C@@H]2CC[C@]2(C)C(=O)CC[C@@H]12	–	–	–	–	–	–
CCCCCCC[n+]1ccc(-c2cc[n+](CCCCCCC)cc2)cc1	?	–	–	–	102	–
Cn1c(O)c(C=NC2CCN(Cc3ccccc3)CC2)c(=O)[nH]c1=O	–	–	–	–	·	–
O=C1C2CCN(CC2)C1Cc1ccc(OCc2ccccc2)cc1 (stereo unspecified)	109	–	–	–	–	–
C#C[C@]1(O)[C@H](O)CC2C3CC[C@H]4C[C@@H](O)CC[C@]4(C)C3CC[C@@]21C (stereo partly specified)	·	–	·	·	–	–
CCCCCn1c(=O)c(C(=O)Nc2ncccc2C)c(O)c2ccccc21	–	–	–	101.2	88.5	–
CCCCCCOc1ccc(CN2CCN(CC)CC2)cc1	–	–	65.0	–	–	–
CCN1CCN(C(=O)COc2ccc(S(=O)(=O)N(C)Cc3ccccc3)cc2)CC1	–	–	–	–	–	–
CC(=O)c1cccc(OCC(=O)N2CCN(CC(=O)Nc3cccc(F)c3)CC2)c1	·	–	·	·	–	·
COc1ccc(CC(C)NCCC(c2ccccc2)c2ccccc2)cc1 (stereo unspecified)	–	–	–	–	–	–
C[C@]12CCC3[C@@H](CC[C@H]4C[C@@H](O)CC[C@]34C)C1CCC2=O (stereo partly specified)	79.9	–	–	–	–	–
C[C@]12CCC3C(CC[C@H]4C[C@@H](O)CC[C@]34C)[C@H]1CC[C@H]2O (stereo partly specified)	·	–	·	·	–	–
COC(=O)C1=C(c2ccc(C(C)=O)cc2)C[C@@H]2CC[C@H]1N2C(=O)NCc1ccc(C(F)(F)F)cc1	·	–	·	·	–	–
Cc1ccsc1C(=O)C1CCCN(Cc2ccc(-n3cccn3)cc2)C1 (stereo unspecified)	–	–	61.4	–	–	–
SMILES	Calb FLC	Mdm2-MdmX inh	T cruzi repl	SKKanGAS inh	Beta apoptosis	CSC inhib
Cc1cnc(-n2c(=S)[nH]c3ccccc3c2=O)s1	·	–	·	·	–	·
CN1CCN(c2ccc([N+](=O)[O-])c(NCc3ccco3)c2)CC1	–	–	–	–	–	93.0
CN(C)c1ccc([P+](=O)c2ccc(N(C)C)cc2)cc1	61.6	–	–	–	–	·
C[C@]12CCC3C(C(=O)C[C@H]4C[C@@H](O)CC[C@]34C)C1CCC2=O (stereo partly specified)	·	–	·	·	–	–
CN1CCN(c2ccc([N+](=O)[O-])c(N3CCCCC3)c2)CC1	–	–	79.5	–	–	–
COc1ccc(N2C(=O)NC(=O)/C(=C/c3ccc([N+](=O)[O-])s3)C2=O)cc1	–	–	–	–	–	–
CCOc1ccc(-c2cc(C)[n+](CCO)c(-c3ccc(OCC)cc3)c2)cc1	92	–	72	–	–	·
Fc1ccc(Cn2nnnc2C(c2ccc(Cl)cc2)N2CC=C(c3ccc(F)cc3)CC2)cc1 (stereo unspecified)	–	–	69	–	–	–
C[C@H]1CC[C@@]2(C)[C@@H](CC[C@@H]3[C@@H]2CC[C@]2(C)[C@@H](O)CC[C@@H]32)C1	–	–	–	87	–	–
FC(F)(F)c1ccc(CNCCc2ccc3c(c2)OCO3)cc1	–	–	55.3	–	–	–
COc1cc(OC)c([C@H]2C=C(C)[C@H]3C[C@@H]2C3(C)C)c(OC)c1	–	–	–	97	–	–
CC1CCCN(c2ccc(C(=O)N3CCC4(CC3)OCCO4)cc2[N+](=O)[O-])C1 (stereo unspecified)	–	–	–	–	–	116
COc1ccc(NS(=O)(=O)c2ccc(OCC(=O)N3CCN(C)CC3)cc2)cc1Cl	–	–	57.7	–	–	–
Clc1ccccc1CN1CCN(c2ccccc2)CC1	–	–	–	–	·	·
COC(=O)C1=C(c2ccc(-c3ccccc3)c(F)c2)C[C@@H]2CC[C@H]1N2C(=O)NCCc1ccccc1	·	–	·	·	–	–
C[n+]1ccc(-c2cc[n+](C)cc2)cc1	·	·	·	·	–	–
COc1ccc(-n2c(/C=C/c3ccc(O)c(OC)c3)nc3ccccc3c2=O)cc1	–	–	–	91	–	–
COc1ccc2c3c1OC1C(=O)CC[C@@]4(O)[C@@H](C2)N(CC2CC2)CC[C@]314 (stereo partly specified)	·	–	·	·	·	·
CCCn1ncc(CN2CCCC(C(=O)c3cccc(OC)c3)C2)c1C (stereo unspecified)	–	–	68	–	–	–
O=c1c2ccccc2nc(-c2ccccc2Cl)n1-c1cccc(O)c1	–	–	–	–	–	–
Cc1ccsc1C(=O)C1CCCN(Cc2cccc(-n3cccn3)c2)C1 (stereo unspecified)	–	–	–	–	–	–
CCCc1nc2ccc(Br)cc2c(=O)n1-c1ccc([N+](=O)[O-])c(C(F)(F)F)c1	–	–	56	–	99	127
COc1ccc(Cn2c(O)c(/C=N/NC(=O)c3ccccc3)c(=O)[nH]c2=O)cc1	81	–	–	–	–	–
Cc1ccc(C(c2nnnn2Cc2ccccc2)N2CC=C(c3ccc(F)cc3)CC2)cc1 (stereo unspecified)	–	–	65	–	–	–
O=C(N/N=C/c1c(O)n(Cc2ccccc2)c(=O)[nH]c1=O)c1ccccc1O	?	–	–	84	–	–
